Screening data (PubChem)
CSN inh: inhibitors of CSN-mediated cullin deneddylation, primary screen, biochemical, fluorescence polarization, uHTS. 360,000 compounds, 0.38% hits. COP9 signalosome complex subunit 5 (Homo sapiens), Q92905. Purified CSN, SCF-Nedd8-OG deneddylation. AID 651999, 2013. inhibition, % at 12.5 µM;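 active means pattern-corrected inhibition above about 35%, with an unprinted fluorescence ratio check between 0.5 and 1.5, limit read from the data, passing the limit was not always enough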;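 further: 0% = enzyme with substrate and 100% = substrate without enzyme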
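Assay system: HEK293T-derived human Csn5 enzyme; quantity: 0.24 nM enzyme; medium: Tris/NaCl/DTT buffer, pH 7.5; also added: substrate SCFSkp2-Nedd8OG, 10 nM; doses: 12.5 µM compound; schedule: 90 min reaction at room temperature; signal: FP; read-out: % inhibition of substrate cleavage by Csn5; benchmarks: substrate-only high control, full reaction low control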
HNF4A DNA FP: change in binding of human HNF4A to DNA, primary screen, biochemical, fluorescence polarization, FITC-DNA | Hepatocyte nuclear factor 4-alpha (Homo sapiens), P41235 | 1 h | activity change, % at 10 µM | 360,000 compounds, 0.3% hits | AID 1224865, 2016; in the data active means activity change above about 30%, passing the limit was not always enough
PP1 inh: PP1-alpha phosphatase inhibitors, primary screen, counter-screen for PP5 inhibitor project, biochemical, fluorescence, OMFP substrate, single point; Serine/threonine-protein phosphatase PP1-alpha catalytic subunit (Homo sapiens), P62136; purified PP1alpha; inhibition, % at 6.7 µM; 320,000 compounds, 0.9% hits;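 active means inhibition above the mean inhibition of all tested compounds plus 3 SD, computed separately for each screening campaign, cut at about 15% in these data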
Rpn11 block: Rpn11 (PSMD14) deubiquitinase inhibitors, primary screen, biochemical, fluorescence polarization, uHTS. human 26S proteasome, Ub4-pepOG fluorescence polarization; 20S core pre-blocked with epoxomicin. inhibition, % at 20 µM. 360,000 compounds, 0.59% hits. AID 588493, 2011;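 active means inhibition at 20 µM, scaled to each plate's controls, above about 33%, limit read from the data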
Target sequence (O00487 whole entry, looked up): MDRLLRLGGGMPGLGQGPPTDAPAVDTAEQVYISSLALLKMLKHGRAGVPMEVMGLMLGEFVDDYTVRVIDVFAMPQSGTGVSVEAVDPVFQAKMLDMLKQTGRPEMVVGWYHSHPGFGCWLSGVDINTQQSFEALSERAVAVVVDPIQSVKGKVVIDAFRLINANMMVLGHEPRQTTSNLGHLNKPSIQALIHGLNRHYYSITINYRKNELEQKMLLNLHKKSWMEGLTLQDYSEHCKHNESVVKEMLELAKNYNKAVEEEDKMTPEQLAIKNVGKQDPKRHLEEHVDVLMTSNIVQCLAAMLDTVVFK
TPT1 inhibitor: Candida albicans TPT1 enzyme inhibitors, primary screen, biochemical, fluorescence polarization | recombinant caTPT1, FP RNA substrate dephosphorylation | inhibition, % at 5 µM | 300,000 compounds, 0.81% hits;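 active means inhibition above the mean of all tested compounds plus 3 SD, set per screening campaign, cut at about 24% in these data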;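 further: plate controls were DMSO alone for no effect and ferristatin control at 100 nM for full effect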
NadD block: inhibitors of S. aureus NadD, primary screen, biochemical, colorimetric, uHTS | Nicotinate-nucleotide adenylyltransferase NadD (Staphylococcus aureus N315) | purified NadD enzyme, colorimetric absorbance read-out | inhibition, % at 20 µM | 360,000 compounds, 0.78% hits | AID 602399, 2012; in the data active means inhibition above about 26%
caTPT1 confirm: Candida albicans TPT1 inhibitors, confirmation, biochemical, fluorescence polarization, triplicate; recombinant caTPT1, RNase T1 coupled; 2,400 compounds, 74% hits; inhibition, % at 5 µM; shares compounds with TPT1 inhibitor;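 active means inhibition above the primary screen limit, the mean inhibition of all tested compounds plus 3 SD, cut at about 25% in these data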
RNase T1 counter: RNase T1 inhibitors, counter-screen for TPT1 inhibitor project, biochemical, fluorescence polarization | inhibition, % at 5 µM | shares compounds with TPT1 inhibitor | 2,400 compounds, 83% hits | RNase T1 cleavage, 1536-well;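 active means inhibition above the solvent-only control well mean plus 3 SD, limit set per screening run, cut at about 23% in these data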;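 further: plate controls were DMSO wells with enzyme for no effect and wells without RNase T1 for full effect; inhibitors block cleavage so intact labeled substrate keeps polarization high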
Target sequence (P00651 whole entry, looked up): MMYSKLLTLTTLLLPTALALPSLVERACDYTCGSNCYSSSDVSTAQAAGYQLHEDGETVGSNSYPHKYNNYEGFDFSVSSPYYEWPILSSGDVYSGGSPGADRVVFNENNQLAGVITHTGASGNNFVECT
PP1 confirm: PP1 phosphatase inhibitors, confirmation, biochemical, fluorescence, OMFP substrate, triplicate; inhibition, % at 6.7 µM; shares compounds with PP1 inh; 1,900 compounds, 52% hits; purified PP1alpha; AID 2358, 2010;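 active means mean PP1 inhibition above a set limit taken from the earlier primary screen, cut at about 15% in these data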
PP5 inh counter: PP5 phosphatase inhibition by PP1 hits, confirmation, counter-screen for PP1 inhibitor project, biochemical, fluorescence, triplicate; purified PP5c, OMFP fluorescence; AID 2360, 2010; inhibition, % at 6.7 µM; shares compounds with PP1 inh; 1,900 compounds, 4% hits;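 active means mean PP5 inhibition over triplicate wells above about 9.5% taken from the earlier PP1 screen, limit read from the data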
Rpn11 inh conf: Rpn11 (PSMD14) deubiquitinase inhibitors, confirmation, biochemical, fluorescence polarization, single concentration; shares compounds with Rpn11 block; purified human 26S proteasome, Ub4-pepOG fluorescence polarization; proteasome pretreated with epoxomicin; inhibition, % at 20 µM; 1,900 compounds, 29% hits
MMP-2 counter: MMP-2 enzyme inhibition, confirmation, counter-screen for RPN11 inhibitor project, biochemical, fluorescence, single concentration; shares compounds with Rpn11 block; recombinant MMP-2, FRET peptide cleavage fluorescence; inhibition, % at 20 µM; 1,900 compounds, 4% hits; AID 602330, 2012;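 further: human MMP-2 activated beforehand with APMA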
Thrombin FP: bovine thrombin protease inhibition, confirmation, counter-screen for Rpn11 inhibitor project, biochemical, fluorescence polarization, single concentration; shares compounds with Rpn11 block; bovine thrombin cleavage of Ub4-pepOG; inhibition, % at 20 µM; 1,900 compounds, 13% hits;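 active means mean inhibition at least 40% at 20 µM, or signal 3 deviations below plate average, so some actives read negative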;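 further: plate controls were thrombin with DMSO for no effect and buffer wells lacking thrombin for full effect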
NadD conf: inhibitors of S. aureus NadD, confirmation, biochemical, colorimetric, single concentration; shares compounds with NadD block; purified S. aureus NadD, colorimetric enzyme assay; inhibition, % at 20 µM; 2,000 compounds, 13% hits; in the data active means inhibition mostly above about 42%, no sharp cut-off; inactive means mostly below about 42%
HNF4A confirm: change in HNF4A binding to DNA, retest, confirmation, biochemical, fluorescence polarization, FITC-DNA | shares compounds with HNF4A DNA FP | 1 h | activity change, % at 12.5 µM | 210 compounds, 99% hits; call rule not given here
Active calls of the source: *; · = not tested or not shown. A selection: hits, their analogues and other compounds. The true share with any hit is near 2.7%. Unless noted, no stated cut-off is given here; in the data, active means inhibition above about 40%; inactive means the rest.

SMILES | CSN inh | HNF4A DNA FP | PP1 inh | Rpn11 block | TPT1 inhibitor | NadD block | caTPT1 confirm | RNase T1 counter | HNF4A confirm | others
CCOc1ccc(CCNc2nc3ccc(C)cc3n3cnnc23)cc1OCC | -1 | 0 | 1 | -9 | -1 | -5 | · | · | ·
CCCNC(=O)c1cc(C2CCCCN2C(=O)c2ccccc2)on1 (centres undefined) | 3 | 0 | · | -9 | · | -1 | · | · | ·
CCN(CC)C(=O)CSC(Nc1ccc(F)cc1)=C(C#N)C#N | 15 | 37* | -2 | · | 40* | -4 | 41* | 52* | 62*
COC(=O)C1=C(CN2CCN(C)CC2)NC(=O)NC1c1cc(C)ccc1C (centres undefined) | -7 | 0 | -3 | 5 | 2 | -2 | · | · | ·
COc1cc(/C=C(/C#N)C(=O)NC(C)c2ccccc2)cc(OC)c1O (centres undefined) | 18 | 3 | 4 | 71* | 66* | 1 | 107* | 108* | · | Rpn11 inh conf=22;MMP-2 counter=-12;Thrombin FP=8
N#Cc1c(N(CCO)CCO)nc(N)c2c(N)nc3c(c12)CC(=O)N3CC1CCCO1 (centres undefined) | 12 | 1 | -4 | -1 | 1 | -18 | · | · | ·
C=CCSc1nnc(C)c(/C=C/Nc2ccc(Cl)cc2)n1 | -1 | 51* | 4 | · | 155* | 7 | 133* | 129* | 38*
O=[N+]([O-])c1ccc(N/N=C/c2cn(-c3ccccc3)nc2-c2ccccc2)cc1 | 16 | 28 | 3 | 48* | 118* | 16 | 103* | 111* | · | Rpn11 inh conf=26;MMP-2 counter=-20;Thrombin FP=10
CCC(=O)Nc1cc(OC)c(NC(=S)Nc2ccccc2CC)cc1OC | 2 | 2 | · | -3 | · | -4 | · | · | ·
CSCCC(NS(=O)(=O)c1ccc(C)cc1)C(=O)NCC(C)(C)N1CCOCC1 (centres undefined) | -4 | 0 | -4 | 1 | · | -6 | · | · | ·
N#CCc1nc2ccc(S(=O)(=O)N3CCOCC3)cc2s1 | 49* | 52* | 11 | · | 85* | 10 | 62* | 76* | 54*
CN1[C@@H](COCc2ccccc2)C=CS1(=O)=O | -2 | 0 | · | 4 | · | -10 | · | · | ·
C=CCn1c(SCc2nc3sc4c(c3c(=O)[nH]2)CCCC4)nc2ccccc2c1=O | 19 | 49* | 3 | · | 27* | 29 | 48* | 62* | 65*
C=CCNc1sc(C(=O)c2ccc(Br)s2)c(N)c1C#N | 30 | 55* | -1 | · | 28* | 8 | 38* | 49* | 51*
COc1ccc(O)c(C(=O)c2coc(=N)c(C(=O)Nc3ccc(SC(F)F)cc3)c2)c1 | 56* | 44* | -6 | · | 63* | 9 | 75* | 78* | 65*
N#C/C(=C\c1ccc(-c2ccccc2C(=O)O)o1)c1nc2ccccc2[nH]1 | 24 | 44* | 0 | · | 95* | -2 | 117* | 121* | 91*
CCC(C)C(CO)NCCCn1cnc(C(=O)Nc2ccc(C)c(C)c2)n1 (centres undefined) | 1 | -1 | · | -1 | · | -4 | · | · | ·
O=c1c2ccccc2c(/C=N/c2nnc(Cc3ccccc3)s2)c(O)n1-c1ccc(Cl)cn1 | 41* | 86* | 2 | · | 25* | 48* | 154* | 146* | 95* | NadD conf=-3
Cc1cccc(C)c1NC(=O)CN(C)C(=O)c1ccccc1Sc1ccccc1C#N | 2 | 2 | 2 | 2 | · | -3 | · | · | ·
Cc1cc(C)c(NC(=O)CSc2nc3ccc(NC(=O)CSc4nnnn4Cc4ccccc4)cc3s2)c(C)c1 | 2 | 7 | 20* | 19 | 6 | 47* | · | · | · | PP1 confirm=31*;PP5 inh counter=-5;NadD conf=-3
CSc1nsc(/C=C/Nc2ccc(C(=O)O)cc2)c1C#N | 29 | 49* | 1 | 68* | 31* | 3 | 43* | 53* | 45* | Rpn11 inh conf=53*;MMP-2 counter=-7;Thrombin FP=42*
C=CCn1c(O)c(N=Nc2ccccc2[N+](=O)[O-])c2ccccc21 | 1 | -3 | · | -4 | · | -7 | · | · | ·
CCOC(=O)C1=C(C)NC(=O)NC1c1ccc(N2CCC(c3ccccc3)=N2)cc1 (centres undefined) | 22 | 55* | 4 | · | 53* | 1 | 77* | 87* | 62*
O=C(NCCN1CCOCC1)c1ccc2c(c1)N(Cc1c(F)cccc1Cl)C(=O)c1ccccc1S2 | -3 | -1 | -2 | -2 | -3 | -4 | · | · | ·
Cc1ccc(NC(=O)CN2C(=O)N/C(=C/c3ccc(C)o3)C2=O)cc1 | 1 | 6 | -2 | 2 | 4 | 4 | · | · | ·
